Measured values taken from ChEMBL document CHEMBL1140112, “Desferrithiocin analogues and nephrotoxicity” (J Med Chem, 2008).

What was measured:
Rattus norvegicus [1] = assay: Iron-clearing efficiency in non-iron-overloaded Sprague-Dawley rat assessed as bile iron excretion at 300 umol/kg, po relative to control; type: functional
Outline: (§1)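 Non-iron-overloaded, bile duct-cannulated male Sprague-Dawley rats (400-450 g) got a single 300 µmol/kg dose by oral gavage, as the monosodium salt in distilled water. Bile was collected at 3 h intervals for 24 h and urine at 24 h, with iron by atomic absorption. ICE = treated minus control iron excretion, divided by theoretical output (2:1 complex), as %. n = 3-8; mean ± SEM.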

Rattus norvegicus [2] = assay: Iron-clearing efficiency in non-iron-overloaded Sprague-Dawley rat at 300 umol/kg, po after 24 hrs relative to control; type: functional; outline: as §1
[3] = Apparent partition coefficient, log P at pH 7.4 by shake flask method; type: physicochemical; settings: octanol/water; for logD: read-out: LogD7.4
Outline: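 Apparent partition between octanol and water, expressed as log of the fraction in the octanol layer (log P_app); direct shake-flask method in Tris buffer, pH 7.4.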

Rattus norvegicus [4] = assay: Nephrotoxicity in non-iron-overloaded Sprague-Dawley rat at 300 umol/kg, po; type: toxicity, organism-based; settings: in vivo
Outline: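 Male Sprague-Dawley rats (400-450 g), not iron-overloaded, bile duct-cannulated, each given a single 300 µmol/kg oral gavage dose.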

Rattus norvegicus [5] = assay: Iron-clearing efficiency in non-iron-overloaded Sprague-Dawley rat assessed as urine iron excretion at 300 umol/kg, po relative to control; type: functional; outline: as §1
Sapajus apella [6] = assay: Iron-clearing efficiency in iron-overloaded Cebus apella assessed as bile iron excretion at 150 umol/kg, po relative to control; type: functional
Sapajus apella [7] = assay: Iron-clearing efficiency in iron-overloaded Cebus apella at 150 umol/kg, po relative to control; type: functional
Outline: (§2)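 Iron-overloaded Cebus apella were dosed once by oral gavage with the monosodium salt (free acid plus 1 equiv NaOH in distilled water; one ligand in 40% Cremophor RH-40/water). Feces and urine were collected at 24 h intervals from 4 d pre-drug to 5 d post-drug, and iron was read by flame AAS. ICE = 2-day post-drug iron minus mean 4-day baseline, divided by theoretical output (2:1 complex), as %. Mean ± SEM.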

Sapajus apella [8] = assay: Iron-clearing efficiency in iron-overloaded Cebus apella assessed as urine iron excretion at 150 umol/kg, po relative to control; type: functional; outline: as §2

Row | SMILES | Activity (Rattus norvegicus [1]) [%] | Activity (Rattus norvegicus [2]) [%] | LogD7.4 [3] | Activity (Rattus norvegicus [4]) | Activity (Rattus norvegicus [5]) [%] | Activity (Sapajus apella [6]) [%] | Activity (Sapajus apella [7]) [%] | Activity (Sapajus apella [8]) [%] | logD [3]
1 | CCCCOc1ccc(O)c(C2=N[C@@](C)(C(=O)[O-])CS2)c1.[Na+] | 99 | 21 | 0.94 | Toxic | 1 | – | – | – | –
2 | CCCCCCCCOc1ccc(O)c(C2=N[C@@](C)(C(=O)[O-])CS2)c1.[Na+] | 97 | 4 | 1.56 | – | 3 | – | – | – | –
3 | COCCOCCOCCOc1ccc(C2=N[C@@](C)(C(=O)[O-])CS2)c(O)c1.[Na+] | 90 | 5.5 | – | – | 10 | 96 | 25.4 | 4 | –
4 | C[C@]1(C(=O)[O-])CSC(c2cc(O)ccc2O)=N1.[Na+] | 99 | 1 | – | – | 1 | 88 | 12.6 | 12 | -1.14
5 | CCCCOc1ccc(C2=N[C@@](C)(C(=O)[O-])CS2)c(O)c1.[Na+] | 98 | 13.1 | 1.02 | Toxic | 2 | – | – | – | –
6 | CCCCCCCCOc1ccc(C2=N[C@@](C)(C(=O)[O-])CS2)c(O)c1.[Na+] | 94 | 6.4 | 1.53 | – | 6 | – | – | – | –
7 | CCCCCCCCOc1cc(O)c(C2=N[C@@](C)(C(=O)[O-])CS2)cc1OCCCCCCCC.[Na+] | – | <0.5 | 2.05 | – | – | – | – | – | –
8 | COc1ccc(C2=N[C@@](C)(C(=O)[O-])CS2)c(O)c1.[Na+] | 98 | 6.6 | – | – | 2 | 91 | 24.4 | 9 | –
9 | COc1ccc(O)c(C2=N[C@@](C)(C(=O)[O-])CS2)c1.[Na+] | 95 | 6.3 | – | – | 5 | 94 | 18.9 | 6 | -0.61
10 | CCOc1ccc(C2=N[C@@](C)(C(=O)[O-])CS2)c(O)c1.[Na+] | 100 | 18 | -0.04 | – | 0 | – | – | – | –
11 | C[C@]1(C(=O)[O-])CSC(c2ccc(O)cc2O)=N1.[Na+] [DEFERITRIN SODIUM] | 100 | 1.1 | – | – | 0 | 88 | 16.8 | 12 | –
